Test results taken from ChEMBL document CHEMBL1135657, “Novel dual inhibitors of AChE and MAO derived from hydroxy aminoindan and phenethylamine as potential treatment for Alzheimer's disease” (J Med Chem, 2002).

Tests used:
[1] = biological target: T1, Amine oxidase [flavin-containing] B (Rattus norvegicus, UniProt P19643); experiment: In vitro inhibitory concentration against Monoamine oxidase B of rat brain homogenates; value ranges from 1.6-2.9; assay type: tissue-based
T1 sequence (P19643 whole entry): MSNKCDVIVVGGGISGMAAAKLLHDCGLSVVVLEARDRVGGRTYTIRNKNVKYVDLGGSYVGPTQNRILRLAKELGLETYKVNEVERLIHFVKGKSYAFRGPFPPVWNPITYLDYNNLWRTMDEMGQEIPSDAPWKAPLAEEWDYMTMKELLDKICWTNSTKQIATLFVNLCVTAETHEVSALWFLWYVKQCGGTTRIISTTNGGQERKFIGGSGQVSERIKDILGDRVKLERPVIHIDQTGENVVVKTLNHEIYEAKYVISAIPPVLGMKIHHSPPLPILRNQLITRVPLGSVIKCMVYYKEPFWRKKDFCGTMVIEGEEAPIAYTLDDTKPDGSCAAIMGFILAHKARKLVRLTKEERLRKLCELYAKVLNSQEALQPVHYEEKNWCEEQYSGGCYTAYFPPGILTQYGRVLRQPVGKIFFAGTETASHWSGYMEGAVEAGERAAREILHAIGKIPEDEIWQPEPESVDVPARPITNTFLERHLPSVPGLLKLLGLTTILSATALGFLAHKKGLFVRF

[2] = biological target: T2, Amine oxidase [flavin-containing] A (Rattus norvegicus, UniProt P21396); experiment: In vitro inhibitory concentration against Monoamine oxidase A of rat brain homogenates; value ranges from 1.0-1.8; assay type: tissue-based
T2 sequence (P21396 whole entry): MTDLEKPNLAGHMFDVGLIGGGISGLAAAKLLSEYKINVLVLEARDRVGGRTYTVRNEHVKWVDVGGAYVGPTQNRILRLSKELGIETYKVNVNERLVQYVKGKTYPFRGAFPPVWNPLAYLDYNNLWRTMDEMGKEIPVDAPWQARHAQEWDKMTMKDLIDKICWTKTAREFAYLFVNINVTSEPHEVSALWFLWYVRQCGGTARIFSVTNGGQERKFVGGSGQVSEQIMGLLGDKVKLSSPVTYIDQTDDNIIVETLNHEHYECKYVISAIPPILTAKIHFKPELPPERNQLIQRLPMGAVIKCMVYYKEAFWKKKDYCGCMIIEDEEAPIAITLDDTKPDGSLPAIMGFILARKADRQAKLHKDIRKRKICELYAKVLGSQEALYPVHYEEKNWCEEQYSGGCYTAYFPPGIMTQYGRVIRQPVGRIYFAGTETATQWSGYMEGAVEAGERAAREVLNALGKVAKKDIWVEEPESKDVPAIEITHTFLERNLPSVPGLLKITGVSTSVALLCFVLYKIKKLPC

[3] = biological target: T2, Amine oxidase [flavin-containing] A; experiment: In vitro inhibitory concentration against Monoamine oxidase A of rat brain homogenates; value ranges from 0.8-1.0; assay type: tissue-based
[4] = biological target: T1, Amine oxidase [flavin-containing] B; experiment: In vitro inhibitory concentration against Monoamine oxidase B of rat brain homogenates; value ranges from 0.19-0.26; assay type: tissue-based
Method in brief: (§1)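 Rat brain homogenate (in 0.3 M sucrose) as enzyme source; compounds diluted 10⁻²M to 10⁻⁹M in 0.05 M phosphate buffer with 0.15 μM clorgyline; preincubated 60 min at 37 °C, then 10 μM ¹⁴C-phenylethylamine added for 20 min more; stopped with citric acid; metabolites extracted into toluene/ethyl acetate, scintillation counted; activity as % of control, tranylcypromine blank.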

Acetylcholinesterase [5] = biological target: T3, Acetylcholinesterase (Homo sapiens, UniProt P22303); experiment: In vitro inhibitory concentration against purified Acetylcholinesterase of human erythrocytes; value ranges from 5.6-11.9
T3 sequence (P22303 whole entry): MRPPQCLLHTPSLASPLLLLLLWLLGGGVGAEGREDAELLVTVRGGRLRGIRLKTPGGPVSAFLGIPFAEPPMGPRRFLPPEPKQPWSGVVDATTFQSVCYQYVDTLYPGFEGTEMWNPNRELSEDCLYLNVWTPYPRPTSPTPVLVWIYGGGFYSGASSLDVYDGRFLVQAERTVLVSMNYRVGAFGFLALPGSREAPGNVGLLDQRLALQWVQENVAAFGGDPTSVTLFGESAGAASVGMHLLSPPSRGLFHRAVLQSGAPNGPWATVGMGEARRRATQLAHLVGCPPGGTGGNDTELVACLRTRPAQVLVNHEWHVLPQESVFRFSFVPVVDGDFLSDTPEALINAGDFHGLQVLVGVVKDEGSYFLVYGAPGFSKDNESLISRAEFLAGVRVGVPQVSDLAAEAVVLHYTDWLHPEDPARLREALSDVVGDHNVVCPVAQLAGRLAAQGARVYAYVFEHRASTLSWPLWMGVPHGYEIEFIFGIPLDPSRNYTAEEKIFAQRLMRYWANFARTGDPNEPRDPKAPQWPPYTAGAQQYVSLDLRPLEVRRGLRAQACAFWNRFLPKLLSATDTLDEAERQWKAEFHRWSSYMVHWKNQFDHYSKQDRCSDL

Acetylcholinesterase [6] = biological target: T3, Acetylcholinesterase
[7] = Bimolecular rate constant for carbamoylation of ACHE; assay type: ADME
Method in brief: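 Human erythrocyte AChE preincubated with inhibitor at 37 °C in 0.1 M phosphate buffer, pH 7.4, under Ellman conditions with 200 µM […]. Pseudo-first-order rate constants (k_obs) for progressive inhibition were obtained at 4-5 inhibitor concentrations. The apparent bimolecular carbamylation constant k_i was calculated from these.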

[8] = Pseudo-first order rate constant for carbamoylation of ACHE at 200 (uM) concentration; assay type: ADME
Method in brief: (§2)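 Human erythrocyte AChE, same Ellman conditions: 200 µM […], 60 min preincubation at 37 °C, 0.1 M phosphate pH 7.4. Progressive inhibition followed at 4-5 inhibitor concentrations. Pseudo-first-order k_obs (min⁻¹) derived per concentration; apparent bimolecular carbamylation constant k_i calculated from these.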

[9] = Pseudo-first order rate constant for carbamoylation of ACHE at 300 (uM) concentration; assay type: ADME; method in brief: as §2
[10] = biological target: T1, Amine oxidase [flavin-containing] B; experiment: In vitro inhibitory concentration against Monoamine oxidase B of rat brain homogenates; assay type: tissue-based
Butyrylcholinesterase [11] = biological target: T4, Butyrylcholinesterase (Equus caballus, UniProt Q9N1N9); experiment: In vitro inhibitory concentration against Butyrylcholinesterase of horse serum; value ranges from 1.54-2.83
T4 sequence (Q9N1N9 whole entry): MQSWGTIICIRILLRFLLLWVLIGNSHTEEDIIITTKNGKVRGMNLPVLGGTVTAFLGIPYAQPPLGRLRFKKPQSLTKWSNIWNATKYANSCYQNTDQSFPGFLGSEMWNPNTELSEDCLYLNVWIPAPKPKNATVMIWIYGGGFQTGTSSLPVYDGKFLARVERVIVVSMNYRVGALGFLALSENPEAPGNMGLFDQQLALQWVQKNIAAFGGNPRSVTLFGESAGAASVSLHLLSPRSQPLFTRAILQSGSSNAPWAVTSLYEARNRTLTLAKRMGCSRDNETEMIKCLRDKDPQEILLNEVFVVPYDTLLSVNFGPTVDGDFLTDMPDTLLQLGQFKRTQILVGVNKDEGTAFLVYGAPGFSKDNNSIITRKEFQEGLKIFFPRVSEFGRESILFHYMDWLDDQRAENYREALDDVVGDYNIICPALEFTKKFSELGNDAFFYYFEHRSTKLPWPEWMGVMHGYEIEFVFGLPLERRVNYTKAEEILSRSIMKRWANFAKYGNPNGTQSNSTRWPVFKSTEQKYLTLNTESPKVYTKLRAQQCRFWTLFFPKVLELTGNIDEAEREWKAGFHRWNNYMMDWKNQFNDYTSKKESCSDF

[12] = Pseudo-first order rate constant for carbamoylation of ACHE at 400 (uM) concentration; assay type: ADME
Method in brief: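 Pseudo-first-order rate constants kobs measured at 4-5 inhibitor concentrations following Bar-On et al. Apparent bimolecular carbamylation constant ki calculated from these.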

[13] = Pseudo-first order rate constant for carbamoylation of ACHE at 50 (uM) concentration; assay type: ADME; method in brief: as §2
[14] = Pseudo-first order rate constant for carbamoylation of ACHE at 100 (uM) concentration; assay type: ADME; method in brief: as §2
Acetylcholinesterase [15] = biological target: T3, Acetylcholinesterase; experiment: In vitro inhibitory concentration against purified Acetylcholinesterase of human erythrocytes; value ranges from […]-[…]
[16] = biological target: T1, Amine oxidase [flavin-containing] B; experiment: In vitro inhibitory concentration against Monoamine oxidase B of rat brain homogenates; value ranges from 0.019-0.021; assay type: tissue-based; method in brief: as §1
[17] = biological target: T2, Amine oxidase [flavin-containing] A; experiment: In vitro inhibitory concentration against Monoamine oxidase A of rat brain homogenates; value ranges from 0.005-0.010; assay type: tissue-based
[18] = biological target: T2, Amine oxidase [flavin-containing] A; experiment: In vitro inhibitory concentration against Monoamine oxidase A of rat brain homogenates; assay type: tissue-based
Acetylcholinesterase [19] = biological target: T3, Acetylcholinesterase; experiment: In vitro inhibitory concentration against purified Acetylcholinesterase of human erythrocytes
[20] = biological target: T2, Amine oxidase [flavin-containing] A; experiment: In vitro inhibitory concentration against Monoamine oxidase A of rat brain homogenates; value ranges from 100-310; assay type: tissue-based
Acetylcholinesterase [21] = biological target: T3, Acetylcholinesterase; experiment: In vitro inhibitory concentration against purified Acetylcholinesterase of human erythrocytes; value ranges from 22.2-56.8
Acetylcholinesterase [22] = biological target: T3, Acetylcholinesterase; experiment: In vitro inhibitory concentration against purified Acetylcholinesterase of human erythrocytes; value ranges from 224-1012
Butyrylcholinesterase [23] = biological target: T4, Butyrylcholinesterase; experiment: In vitro inhibitory concentration against Butyrylcholinesterase of horse serum; value ranges from 0.25-0.40
Method in brief: (§3)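 Ellman assay followed, with 200 µM butyrylthiocholine as substrate. Runs were in triplicate with four-point dose-response curves. IC50 and fiducial limits came from log concentration versus % inhibition.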

[24] = biological target: T2, Amine oxidase [flavin-containing] A; experiment: In vitro inhibitory concentration against Monoamine oxidase A of rat brain homogenates; value ranges from 11-38; assay type: tissue-based
[25] = biological target: T2, Amine oxidase [flavin-containing] A; experiment: In vitro inhibitory concentration against Monoamine oxidase A of rat brain homogenates; value ranges from 290-920; assay type: tissue-based
Butyrylcholinesterase [26] = biological target: T4, Butyrylcholinesterase; experiment: In vitro inhibitory concentration against Butyrylcholinesterase of horse serum; value ranges from 0.99-1.91; method in brief: as §3
Acetylcholinesterase [27] = biological target: T3, Acetylcholinesterase; experiment: In vitro inhibitory concentration against purified Acetylcholinesterase of human erythrocytes; value ranges from 1.28-3.30
Acetylcholinesterase [28] = biological target: T3, Acetylcholinesterase; experiment: In vitro inhibitory concentration against purified Acetylcholinesterase of human erythrocytes; value ranges from 7.33-61.5
Acetylcholinesterase [29] = biological target: T3, Acetylcholinesterase; experiment: In vitro inhibitory concentration against purified Acetylcholinesterase of human erythrocytes; value ranges from 0.49-0.58
Acetylcholinesterase [30] = biological target: T3, Acetylcholinesterase; experiment: In vitro inhibitory concentration against purified Acetylcholinesterase of human erythrocytes; value ranges from 1.27-1.86
Acetylcholinesterase [31] = biological target: T3, Acetylcholinesterase; experiment: In vitro inhibitory concentration against purified Acetylcholinesterase of human erythrocytes; value ranges from 28.1-58.3

## C#CCNC1CCc2cccc(O)c21 (centres undefined)
[1]
  IC50: 2.1 µM
[2]
  IC50: 1.3 µM

## C#CCN(C)[C@H](C)Cc1cccc(OC(=O)N(C)C2CCCCC2)c1
[3]
  IC50: 0.9 µM
[4]
  IC50: 0.22 µM
Acetylcholinesterase [5]
  IC50: 7.9 µM

## C#CCN[C@@H]1CCc2ccc(OC(=O)N(C)CC)cc21.Cl
Acetylcholinesterase [6]
  IC50: 31.8 µM
[7]
  Bimolecular carbamoylation rate constant (ki): 1.7 M⁻¹ s⁻¹
[8]
  K obs: 32 min⁻¹
[9]
  K obs: 42 min⁻¹
[10]
  IC50: > 1000 µM
Butyrylcholinesterase [11]
  IC50: 1.98 µM
[12]
  K obs: 52 min⁻¹
[13]
  K obs: 16 min⁻¹
[14]
  K obs: 21 min⁻¹

## CCCNC1CCc2ccc(OC(=O)N(C)CC)cc21 (centres undefined)
Acetylcholinesterase [15]
  IC50: 3.6 µM

## C#CCN(C)[C@@H]1CCc2ccc(O)cc21
[16]
  IC50: 0.02 µM
[17]
  IC50: 0.007 µM

## CNC1CCc2cccc(OC(=O)N(C)C)c21 (centres undefined)
Acetylcholinesterase [15]
  IC50: 0.51 µM

## CCCN(C)C(=O)Oc1cccc2c1C(N)CC2 (centres undefined)
[18]
  IC50: 1000 µM
[10]
  IC50: > 1000 µM

## C#CCNC1CCc2ccc(OC(=S)N(C)CC)cc21 (centres undefined)
Acetylcholinesterase [19]
  IC50: > 500 µM

## CCN(C)C(=O)Oc1cccc(CCN)c1
[20]
  IC50: 180 µM
[10]
  IC50: > 1000 µM
Acetylcholinesterase [21]
  IC50: 35.5 µM

## CC(c1cccc(OC(=O)N(C)C)c1)N(C)C (centres undefined)
Acetylcholinesterase [19]
  IC50: 0.03 µM

## C#CCNC1CCc2cccc(OC(=O)N(C)CC)c21 (centres undefined)
Acetylcholinesterase [22]
  IC50: 525 µM
Butyrylcholinesterase [23]
  IC50: 0.31 µM

## C#CCN(C)C1CCc2ccc(OC(=O)N(C)CCC)cc21 (centres undefined)
Acetylcholinesterase [19]
  IC50: > 1000 µM

## CCN(C)C(=O)Oc1cccc(CCNC)c1
[10]
  IC50: > 1000 µM
[24]
  IC50: 20 µM

## CCNC1CCc2ccc(OC(=O)N(C)C)cc21 (centres undefined)
[25]
  IC50: 500 µM
Acetylcholinesterase [15]
  IC50: 24.5 µM

## C#CCNC1CCc2ccc(OC(=O)N(C)Cc3ccccc3)cc21 (centres undefined)
Butyrylcholinesterase [26]
  IC50: 1.26 µM
Acetylcholinesterase [27]
  IC50: 1.78 µM

## CCNC(=O)Oc1ccc2c(c1)C(N)CC2 (centres undefined)
Acetylcholinesterase [28]
  IC50: 17.7 µM

## CCCCCCN(C)C(=O)Oc1ccc2c(c1)C(N)CC2 (centres undefined)
Acetylcholinesterase [29]
  IC50: 0.53 µM

## CN(C)C(=O)Oc1ccc2c(c1)C(N)CCC2 (centres undefined)
Acetylcholinesterase [30]
  IC50: 1.48 µM

## CCN(C)C(=O)Oc1cccc([C@H](C)N(C)C)c1 [RIVASTIGMINE]
[7]
  Bimolecular carbamoylation rate constant (ki): 23.87 M⁻¹ s⁻¹

## CCN(C)C(=O)Oc1ccc2c(c1)C(NC)CC2 (centres undefined)
Acetylcholinesterase [31]
  IC50: 38.6 µM
